Results: ChEMBL document CHEMBL4145669 (J Med Chem, 2018)
Square brackets hold non-standard residues; d marks the D form. Peptide text beside a SMILES is read from it. hPhe = N[C@@H](CCc1ccccc1)C(=O)O; Nle = CCCC[C@H](N)C(=O)O; Dap = NC[C@H](N)C(=O)O

Key:
Melanocortin receptor 3 = Melanocortin receptor 3 (Mus musculus, UniProt P33033); assay: Antagonist activity at mouse MC3R expressed in HEK293 cells assessed as reduction in NDP-MSH-induced response incubated for 2 hrs by AlphaScreen cAMP assay based Schild analysis; assay type: functional, cell-based; details: read-out: pA2 (converted)
Sequence of Melanocortin receptor 3 (P33033 whole entry): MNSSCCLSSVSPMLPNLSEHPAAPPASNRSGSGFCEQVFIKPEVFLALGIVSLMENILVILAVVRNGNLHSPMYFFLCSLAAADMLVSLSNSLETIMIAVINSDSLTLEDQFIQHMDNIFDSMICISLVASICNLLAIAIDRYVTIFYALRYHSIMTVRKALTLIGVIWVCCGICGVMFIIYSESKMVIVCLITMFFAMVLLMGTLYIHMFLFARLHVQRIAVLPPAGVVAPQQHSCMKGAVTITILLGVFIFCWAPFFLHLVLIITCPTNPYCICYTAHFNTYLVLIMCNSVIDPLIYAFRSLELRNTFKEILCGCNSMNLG

Mus musculus = species on record: Mus musculus; assay: Selectivity index, ratio of pA2 for antagonist activity at mouse MC3R expressed in HEK293 cells to pA2 for antagonist activity at mouse MC4R expressed in HEK293 cells; assay type: cell-based
[1] = target: Melanocortin receptor 4 (Mus musculus) (UniProt P56450); assay: Agonist activity at mouse MC4R expressed in HEK293 cells at 100 uM incubated for 2 hrs by AlphaScreen cAMP assay relative to untreated control; assay type: functional, cell-based
Sequence of Melanocortin receptor 4 (Mus musculus) (P56450 whole entry): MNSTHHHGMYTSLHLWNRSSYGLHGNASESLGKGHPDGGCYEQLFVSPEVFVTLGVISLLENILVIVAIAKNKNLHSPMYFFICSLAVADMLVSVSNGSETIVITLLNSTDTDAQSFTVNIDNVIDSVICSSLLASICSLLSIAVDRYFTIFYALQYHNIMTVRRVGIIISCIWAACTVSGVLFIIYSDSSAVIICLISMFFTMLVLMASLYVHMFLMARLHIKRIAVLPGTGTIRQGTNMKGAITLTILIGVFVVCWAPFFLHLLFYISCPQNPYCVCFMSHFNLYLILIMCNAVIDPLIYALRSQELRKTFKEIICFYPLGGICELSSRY

[2] = target: Melanocyte-stimulating hormone receptor (Mus musculus) (UniProt Q01727); assay: Agonist activity at mouse MC1R expressed in HEK293 cells at 100 uM incubated for 2 hrs by AlphaScreen cAMP assay relative to NDP-MSH; assay type: functional, cell-based
Sequence of Melanocyte-stimulating hormone receptor (Mus musculus) (Q01727 whole entry, looked up): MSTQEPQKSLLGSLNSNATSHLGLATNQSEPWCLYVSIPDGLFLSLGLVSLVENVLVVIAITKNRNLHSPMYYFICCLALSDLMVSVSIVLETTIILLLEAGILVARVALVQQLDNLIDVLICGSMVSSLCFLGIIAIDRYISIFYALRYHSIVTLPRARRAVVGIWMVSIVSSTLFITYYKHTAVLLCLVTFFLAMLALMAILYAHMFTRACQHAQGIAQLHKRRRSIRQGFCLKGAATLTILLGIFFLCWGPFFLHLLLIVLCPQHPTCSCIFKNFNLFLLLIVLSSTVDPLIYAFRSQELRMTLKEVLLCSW
How it was run: (§1)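 HEK293 cells stably expressing mouse MC1R, about 90% confluent, were detached with Versene and suspended at 10,000 cells/μL in stimulation buffer (HBSS, 0.5 mM IBMX, 5 mM HEPES, 0.1% BSA, pH 7.4) with anti-cAMP acceptor beads. Compound was added for 2 h at room temperature in the dark, then donor beads/biotinylated cAMP in lysis buffer for 2 h, followed by AlphaScreen read. Doses went up to 100 μM in duplicate wells, ≥3 experiments. EC50 came from nonlinear regression, with efficacy as a percent of NDP-MSH.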

Melanocortin receptor 4 = Melanocortin receptor 4 (Mus musculus, UniProt P56450); assay: Antagonist activity at mouse MC4R expressed in HEK293 cells assessed as reduction in NDP-MSH-induced response incubated for 2 hrs by AlphaScreen cAMP assay based Schild analysis; assay type: functional, cell-based; details: read-out: pA2 (converted)
Sequence of Melanocortin receptor 4 (P56450 whole entry): as the sequence (P56450 whole entry) above

Melanocortin receptor 5 = Melanocortin receptor 5 (Mus musculus, UniProt P41149); assay: Inverse agonist activity at mouse MC5R expressed in HEK293 cells incubated for 2 hrs by AlphaScreen cAMP assay; assay type: functional, cell-based
Sequence of Melanocortin receptor 5 (P41149 whole entry): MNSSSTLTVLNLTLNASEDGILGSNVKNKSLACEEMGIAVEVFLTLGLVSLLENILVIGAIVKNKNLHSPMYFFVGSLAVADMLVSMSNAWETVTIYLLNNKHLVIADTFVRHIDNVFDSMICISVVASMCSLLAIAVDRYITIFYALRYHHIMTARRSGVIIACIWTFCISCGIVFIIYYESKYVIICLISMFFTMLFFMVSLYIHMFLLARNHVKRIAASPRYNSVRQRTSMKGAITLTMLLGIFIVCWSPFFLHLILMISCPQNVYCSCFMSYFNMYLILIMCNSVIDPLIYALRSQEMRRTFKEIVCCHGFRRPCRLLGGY
How it was run: (§2)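 In the mouse MC5R HEK293 stable line, cells in IBMX-containing stimulation buffer with anti-cAMP acceptor beads were exposed to compound at up to 100 μM for 2 h at room temperature in the dark. Donor beads/biotinylated cAMP were then added for 2 h before AlphaScreen reading. Signal was normalized to basal response to give a percent difference from basal. Duplicate wells, ≥3 independent experiments.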

[3] = target: Melanocortin receptor 5 (Mus musculus) (UniProt P41149); assay: Inverse agonist activity at mouse MC5R expressed in HEK293 cells at 100 uM incubated for 2 hrs by AlphaScreen cAMP assay; assay type: functional, cell-based; how it was run: as §2
Sequence of Melanocortin receptor 5 (Mus musculus) (P41149 whole entry): as above

[4] = target: Melanocortin receptor 3 (Mus musculus) (UniProt P33033); assay: Agonist activity at mouse MC3R expressed in HEK293 cells at 100 uM incubated for 2 hrs by AlphaScreen cAMP assay relative to untreated control; assay type: functional, cell-based
Sequence of Melanocortin receptor 3 (Mus musculus) (P33033 whole entry): as the sequence (P33033 whole entry) above

[5] = target: Melanocyte-stimulating hormone receptor (Mus musculus, UniProt Q01727); assay: Agonist activity at mouse MC1R expressed in HEK293 cells incubated for 2 hrs by AlphaScreen cAMP assay; assay type: functional, cell-based; how it was run: as §1
Sequence of Melanocyte-stimulating hormone receptor (Q01727 whole entry): as the sequence (Q01727 whole entry, looked up) above

Row | Compound | Kb (Melanocortin receptor 3) | Ratio (Mus musculus) | Activity [1] | Activity [2] | Kb (Melanocortin receptor 4) | EC50 (Melanocortin receptor 5) | Activity [3] | Activity [4] | EC50 [5]
1 | N=C(N)NCCC[C@@H]1NC(=O)[C@@H]2CCCN2C(=O)[C@H]2CCCN2C(=O)[C@H](Cc2ccccc2)NC(=O)[C@H](CO)NC(=O)[C@H](CC(N)=O)NC(=O)[C@H](CCc2ccccc2)NC(=O)[C@H](Cc2ccccc2)NC1=O | 0.316 µM | 130 | < 20% | 40% | 0.00251 µM | > 100 µM | < 20% | < 20% | –
2 | CCCC[C@@H]1NC(=O)[C@H](CO)NC(=O)[C@H](CN)NC(=O)[C@H](Cc2ccccc2)NC(=O)[C@H](Cc2ccccc2)NC(=O)[C@H](CCCNC(=N)N)NC(=O)[C@@H]2CCCN2C(=O)[C@H]2CCCN2C1=O (cyclo(RFF[Dap]S[Nle][dP]P)) | 0.316 µM | 430 | < 20% | < 20% | 0.000794 µM | > 100 µM | < 20% | < 20% | > 100 µM
3 | N=C(N)NCCC[C@@H]1NC(=O)[C@H](CCc2ccccc2)NC(=O)[C@H](Cc2ccccc2)NC(=O)[C@H](CCCNC(=N)N)NC(=O)[C@@H]2CCCN2C(=O)[C@H]2CCCN2C(=O)[C@H](Cc2ccccc2)NC(=O)[C@H](CO)NC1=O (cyclo(RF[hPhe]RSF[dP]P)) | 0.02 µM | 13 | < 20% | 30% | 0.00158 µM | > 100 µM | < 20% | < 20% | –
4 | CCCC[C@@H]1NC(=O)[C@H](C)NC(=O)[C@H](CN)NC(=O)[C@H](Cc2ccccc2)NC(=O)[C@H](Cc2ccccc2)NC(=O)[C@H](CCCNC(=N)N)NC(=O)[C@@H]2CCCN2C(=O)[C@H]2CCCN2C1=O | 0.0794 µM | 79 | < 20% | – | 0.001 µM | > 100 µM | < 20% | < 20% | 0.19 µM
5 | CCCC[C@@H]1NC(=O)[C@H](CO)NC(=O)[C@H](CCCNC(=N)N)NC(=O)[C@H](Cc2ccccc2)NC(=O)[C@H](Cc2ccccc2)NC(=O)[C@H](CCCNC(=N)N)NC(=O)[C@@H]2CCCN2C(=O)[C@H]2CCCN2C1=O (cyclo(RFFRS[Nle][dP]P)) | 0.0794 µM | 320 | < 20% | < 20% | 0.000251 µM | > 100 µM | < 20% | < 20% | > 100 µM
6 | CCCC[C@@H]1NC(=O)[C@H](CO)NC(=O)[C@H](CCCNC(=N)N)NC(=O)[C@H](CCc2ccccc2)NC(=O)[C@H](Cc2ccccc2)NC(=O)[C@H](CCCNC(=N)N)NC(=O)[C@@H]2CCCN2C(=O)[C@H]2CCCN2C1=O (cyclo(RF[hPhe]RS[Nle][dP]P)) | 0.0126 µM | 37 | < 20% | – | 0.000316 µM | > 100 µM | < 20% | < 20% | 0.4 µM
7 | C[C@@H]1NC(=O)[C@H](CCCNC(=N)N)NC(=O)[C@H](CCc2ccccc2)NC(=O)[C@H](Cc2ccccc2)NC(=O)[C@H](CCCNC(=N)N)NC(=O)[C@@H]2CCCN2C(=O)[C@H]2CCCN2C(=O)[C@H](Cc2ccccc2)NC1=O (cyclo(RF[hPhe]RAF[dP]P)) | 0.01 µM | 8 | < 20% | 25% | 0.00126 µM | > 100 µM | < 20% | < 20% | –
8 | N=C(N)NCCC[C@@H]1NC(=O)[C@@H]2CCCN2C(=O)[C@H]2CCCN2C(=O)[C@H](Cc2ccccc2)NC(=O)[C@H](CO)NC(=O)[C@H](CN)NC(=O)[C@H](CCc2ccccc2)NC(=O)[C@H](Cc2ccccc2)NC1=O | 0.0631 µM | 120 | < 20% | 40% | 0.000631 µM | > 100 µM | < 20% | < 20% | –
